Consider ten molecules from ChEMBL document CHEMBL1158774, “Collagenase inhibitory quinic acid esters from Ipomoea pes-caprae” (J Nat Prod, 2005).

The test is described as follows: Inhibition of collagenase type 5. In short, it runs like this:
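Collagenase type V ([…]) with a 20 µg/mL enzyme solution is preincubated with samples in 4% MeOH at 37 °C for 10 min. Fluorogenic substrate MOCAc-Pro-Leu-Gly-Leu-A2pr(Dnp)-Ala-Arg-NH2 (5 µM solution) is then added. Fluorescence (ex 320, em 405 nm) is read during 1 h at 37 °C. Phosphoramidon is the positive control.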
One may read the IC50 as the point on the concentration scale where inhibition reaches its midpoint. A lower IC50 goes with higher potency. The molecule `CC(C)C[C@H](NP(=O)(O)O[C@@H]1O[C@@H](C)[C@H](O)[C@@H](O)[C@H]1O)C(=O)N[C@@H](Cc1c[nH]c2ccccc12)C(=O)O` [PHOSPHORAMIDON] came in with a half-inhibitory concentration (IC50) of 0.6 µM.

`O=C(/C=C/c1ccc(O)c(O)c1)O[C@@H]1C[C@](O)(C(=O)O)C[C@@H](OC(=O)/C=C/c2ccc(O)c(O)c2)[C@H]1OC(=O)/C=C/c1ccc(O)cc1` came in with a concentration for half-maximal inhibition (IC50) of 19.1 µM.

For the molecule `O=C(O)/C=C/c1ccc(O)c(O)c1` [CAFFEIC ACID], the IC50 stood at 82.7 µM.

`O=C(/C=C/c1ccc(O)c(O)c1)O[C@@H]1[C@H](O)C[C@@](O)(C(=O)O)C[C@H]1OC(=O)/C=C/c1ccc(O)c(O)c1` had an IC50 of 37.2 µM.

Consider `O=C(/C=C/c1ccc(O)c(O)c1)O[C@@H]1[C@H](OC(=O)/C=C/c2ccc(O)cc2)C[C@@](OC(=O)/C=C/c2ccc(O)cc2)(C(=O)O)C[C@H]1OC(=O)/C=C/c1ccc(O)c(O)c1`, for which the IC50 is 14.2 µM.

In turn, `COC(=O)[C@]1(O)C[C@@H](O)[C@@H](OC(=O)/C=C/c2ccc(O)c(O)c2)[C@H](OC(=O)/C=C/c2ccc(O)c(O)c2)C1` came in with an IC50 of 26.6 µM.

As to `O=C(/C=C/c1ccc(O)c(O)c1)O[C@@H]1C[C@](O)(C(=O)O)C[C@@H](OC(=O)/C=C/c2ccc(O)c(O)c2)[C@H]1O`, the 50% inhibitory concentration (IC50) came out at 23.6 µM.

As to `COC(=O)[C@@]1(O)C[C@@H](O)[C@H](OC(=O)/C=C/c2ccc(O)c(O)c2)[C@H](OC(=O)/C=C/c2ccc(O)c(O)c2)C1` [3,4-O-TRANS-CAFFEOYLQUINIC ACID METHYL ESTER], the concentration for half-maximal inhibition (IC50) was found to be 16.2 µM.

The molecule `O=C(O)[C@]1(O)C[C@@H](O)[C@@H](O)[C@H](O)C1` [QUINIC ACID] yielded a 50% inhibitory concentration (IC50) above 500 µM.

`COC(=O)[C@]1(O)C[C@@H](OC(=O)/C=C/c2ccc(O)c(O)c2)[C@@H](O)[C@H](OC(=O)/C=C/c2ccc(O)c(O)c2)C1` registered a half-inhibitory concentration (IC50) of 5.8 µM.
